Sampled rows, rich in hits. Any-hit rate of the full collection: about 2.3%.
Statin myotox sup: suppressors of simvastatin-induced myotoxicity in C2C12 myotubes; 0.78% of 330,000 active; rescue of ATP level, % at 7.49 µM; AID 602340; ATP luminescence, 48 h; scaled: DMSO 0, geranylgeraniol control 100;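 active = mean ATP rescue above about 67%, or every replicate alone reaching that limit, limit read from the data, passing the limit was not always enough; inconclusive = no clear call, values can overlap the other calls; inactive = mean under the limit and some replicate under it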;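 note: myotubes were challenged with 10 µM simvastatin during compound exposure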
PDI inh: inhibitors of human protein disulfide isomerase | P07237 | PDI insulin aggregation turbidity, A650, 90 min | inhibition, % at 10 µM | 0.052% of 350,000 active | AID 588391;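 active = mean inhibition across replicates of 30% or more, whatever share of single replicates reach that level; inconclusive = mean inhibition below 30% while every single replicate reaches 30%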
Target sequence (P07237 whole entry, looked up): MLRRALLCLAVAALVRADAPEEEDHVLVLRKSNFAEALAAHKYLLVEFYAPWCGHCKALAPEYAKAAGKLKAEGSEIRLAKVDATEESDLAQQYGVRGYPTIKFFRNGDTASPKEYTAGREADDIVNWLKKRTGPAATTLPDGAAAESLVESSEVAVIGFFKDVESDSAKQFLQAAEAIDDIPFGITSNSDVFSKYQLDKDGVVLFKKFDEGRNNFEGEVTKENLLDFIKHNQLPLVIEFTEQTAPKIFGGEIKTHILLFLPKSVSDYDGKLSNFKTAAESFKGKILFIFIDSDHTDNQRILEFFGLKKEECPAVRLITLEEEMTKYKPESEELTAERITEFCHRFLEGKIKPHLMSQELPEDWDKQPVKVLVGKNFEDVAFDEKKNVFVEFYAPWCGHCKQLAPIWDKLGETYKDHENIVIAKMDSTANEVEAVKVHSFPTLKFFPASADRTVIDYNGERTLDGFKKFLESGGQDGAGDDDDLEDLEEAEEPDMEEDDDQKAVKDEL
ERp5 block: inhibitors of human ERp5 | ERp5 insulin aggregation, absorbance 650 nm, 90 min | 0.05% of 350,000 active | Q15084 | inhibition, % at 9.99 µM | AID 651711;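 active = mean replicate inhibition above about 25%, with every replicate also reaching it, limit read from the data, passing the limit was not always enough; inconclusive = only one of those two criteria met; inactive = neither criterion met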
Cneo AK release: causes C. neoformans cell lysis | 0.2% of 360,000 active | adenylate kinase release luminescence, 4 h; normalised: neutral wells 0, clomiphene wells 100 | lysis activity, % at 15 µM;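 active = mean lysis activity across replicates of at least 80%, whatever share of replicates individually reach that level; inactive = mean lysis activity below 80%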
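Assay system: log-phase C. neoformans yeast / Quantity: yeast cell density of 5 × 10^6 cells/mL / Medium: fresh YPD growth medium / Compound: single dose / Timing: static 4 h at 37 °C with compound, 1 h detection / Measured by: adenylate kinase release luminescence / Read-out: lysis from increased AK signal / Benchmarks: Clomiphene as positive lysis control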
CFTR F508del cor: correctors of CFTR F508del function in bronchial epithelial cells; CFBE cells, YFP halide quenching; stimulated with forskolin plus potentiator P3; % fluorescence drop versus neutral controls; activity (quench increase), % at 7.58 µM; 0.36% of 350,000 active; AID 720511;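 active = mean added fluorescence quench of at least 8% versus neutral control, with both replicates also reaching 8%; inconclusive = only one of the mean or replicate conditions met; inactive = mean below 8% and not both replicates reaching 8%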;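 note: cells transiently co-express mutant CFTR-F508del with the halide-sensitive YFP; corrector assay measuring rescue of mutant channel to the surface after 24 h compound exposure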
DENV2 CPE: DENV2-induced cell death inhibition; DENV2-infected cells, cytopathic effect rescue, plate reader; CPE inhibition, % at 9.99 µM; 1.7% of 350,000 active; in the data active = CPE inhibition above about 20%, passing the limit was not always enough; inconclusive = no clear call, values can overlap the other calls; tested in BHK-21 cells;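 note: 0% = median of neutral control wells and 100% = median of positive control wells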
The depositor's hits bear a star; ? = inconclusive; . = no result shown.

SMILES	Statin myotox sup	PDI inh	ERp5 block	Cneo AK release	CFTR F508del cor	DENV2 CPE
CO[C@H]1CN(C)C(=O)c2cc(NC(=O)Nc3ccccc3F)ccc2OC[C@H](C)N(C(C)=O)C[C@H]1C	0	.	1	0	2	21*
C=CCN1CCN(C(c2ccccc2)c2nnnn2CCC(C)C)CC1 (stereo not drawn)	71*	15	.	2	.	.
C[C@H]1CN([C@@H](C)CO)C(=O)c2cc(C#Cc3cccnc3)cnc2O[C@@H]1CN(C)C(=O)CN(C)C	19	.	-4	-7	4	-4
CCOC(=O)CN1CC23C=CC(O2)C(C(=O)NC2CCCCCC2)C3C1=O (stereo not drawn)	-1	.	8	-1	3	0
CCN1C/C(=C/c2ccc(OC)c(O)c2)C(=O)/C(=C/c2ccc(OC)c(O)c2)C1	.	4	1	.	6	-2
CN(C(=O)c1ccc(Br)o1)C1CCCCC1	-10	-7	-5	0	0	61*
CCOC(=O)CC(=O)CSc1ncc(C(=O)OCC)c(N)n1	120*	-2	.	1	.	.
C[C@H]1CN([C@@H](C)CO)S(=O)(=O)c2ccc(-c3ccc(C(=O)N(C)C)cc3)cc2O[C@@H]1CN(C)C(=O)Nc1ccccc1F	1	.	7	0	1	4
Cc1cc(C)c2c(N)c(C(=O)c3ccc(Br)cc3)oc2n1	.	18	5	.	2	46*
C[C@@H]1CN([C@H](C)CO)C(=O)Cc2cc(NC(=O)CCC(F)(F)F)ccc2O[C@H]1CN(C)S(=O)(=O)c1ccc(Cl)cc1	29	.	0	-1	-4	-5
CCC(=O)N1C[C@H]2[C@@H](c3ccccc31)[C@@H](CO)N2Cc1ccccc1OC	-3	.	-2	-1	-1	-3
CN(C)CC(=O)N1[C@@H](C#N)[C@@H](c2ccccc2-c2ccc(C(=O)N(C)C)cc2)[C@@H]1CO	.	.	1	.	1	?
CC(C)CC#Cc1cnc2c(c1)C(=O)N([C@H](C)CO)C[C@H](C)[C@H](CN(C)C(=O)CC1CC1)O2	.	.	.	.	5	.
CCN(C(=O)CSc1nnc(NCCOC)s1)c1c(N)n(Cc2ccccc2)c(=O)[nH]c1=O	23	-7	13	-1	2	69*
C[C@@H]1CCCCO[C@H](CN(C)Cc2ccccc2)[C@H](C)CN([C@@H](C)CO)C(=O)c2cc(NS(=O)(=O)c3cccs3)ccc2O1	.	.	-1	86*	-1	.
Oc1ccc(N2CCN(Cc3cc4c(cc3Br)OCCO4)CC2)cc1	8	76*	0	22	0	-2
CC1(C)CC(=O)C2=C(C1)c1c(ccc3ccccc13)NC2c1ccc(Br)o1 (stereo not drawn)	107*	-3	.	-1	.	.
C[C@H](CO)N1C[C@H](C)[C@@H](CN(C)C(=O)NC2CCCCC2)Oc2ccc(NC(=O)Nc3ccccc3)cc2CC1=O	-17	.	3	48	0	46*
CCC(=O)N1CC2(C1)[C@@H](c1ccc(-c3cccc(C)c3)cc1)[C@@H](CO)N2S(C)(=O)=O	.	.	-4	.	-1	27*
Cc1noc(C)c1NC(=O)Nc1ccc2c(c1)CC(=O)N([C@H](C)CO)C[C@@H](C)[C@@H](CN(C)S(=O)(=O)c1ccc(F)cc1)O2	6	.	-13	1	-2	-1
C[C@@H]1CN([C@@H](C)CO)C(=O)Cc2cc(N(C)C)ccc2O[C@@H]1CN(C)Cc1ccc(C(F)(F)F)cc1	56	.	2	9	3	27*
Cc1noc(C)c1NC(=O)N(C)C[C@@H]1Oc2ccc(NC(=O)Cn3cnnn3)cc2C(=O)N([C@@H](C)CO)C[C@H]1C	5	.	0	0	1	3
C[C@@H]1CCCCO[C@H](CN(C)Cc2ccncc2)[C@H](C)CN([C@@H](C)CO)C(=O)c2cc(NS(=O)(=O)c3ccccc3)ccc2O1	.	.	4	-2	3	33*
CC(=O)Oc1cc(C(=O)OCC(=O)NC23CC4CC(CC(C4)C2)C3)cc(OC(C)=O)c1OC(C)=O	-18	-1	-1	-1	10*	3
C[C@H](CO)N1C[C@H](C)[C@@H](CN(C)S(=O)(=O)c2ccc(C#N)cc2)OCc2ccccc2-c2ccccc2C1=O	-32	.	5	0	0	0
SMILES	Statin myotox sup	PDI inh	ERp5 block	Cneo AK release	CFTR F508del cor	DENV2 CPE
O=C(COC(=O)Cc1ccccc1F)NCc1ccc(Cl)cc1	100*	0	5	0	-2	4
C[C@@H]1CN([C@@H](C)CO)C(=O)Cc2cc(NS(=O)(=O)c3ccc(Cl)cc3)ccc2O[C@H]1CN(C)Cc1ccc(-c2ccccc2)cc1	69*	.	.	.	3	.
N#C[C@@H]1[C@@H](c2ccccc2C2=CCCCC2)[C@H](CO)N1C(=O)CN1CCOCC1	.	.	1	.	0	6
CCOc1nc(Nc2ccc(F)cc2)nc(N2CCN(c3ccc(OC)cc3)CC2)n1	110*	-2	.	-2	.	.
CCC(=O)N1[C@@H](CO)[C@@H](c2ccc(-c3ccccc3OC)cc2)C12CN(C(C)=O)C2	.	.	8	.	-2	5
CC1CCN(C(=O)N2c3ccccc3Sc3ccccc32)CC1	13	-6	.	1	.	.
O=C(CSc1ccc2c(c1)OCCO2)Nc1ccc2c(c1)OCO2	.	3	.	5	.	.
COc1ccc(C2NC(=S)NC3=C2CCc2cc(OC)ccc23)cc1 (stereo not drawn)	90*	-6	.	3	.	.
O=C(N[C@@H]1CC[C@H](CCNC(=O)C2CCCCC2)O[C@@H]1CO)c1ccncc1	-4	.	-2	-2	4	0
C[C@@H]1CCCCO[C@@H](CN(C)Cc2ccc(C(F)(F)F)cc2)[C@H](C)CN([C@@H](C)CO)C(=O)c2cc(NC(=O)CCC(F)(F)F)ccc2O1	?	.	-2	5	4	2
C[C@@H]1CCCCO[C@H](CN(C)C(=O)Nc2ccc(C(F)(F)F)cc2)[C@H](C)CN([C@H](C)CO)C(=O)c2cc(NC(=O)c3ccncc3)ccc2O1	.	.	3	-12	0	-1
Cc1cccc(-c2csc(N)c2C(=O)OC(C)C)c1	116*	-4	.	1	.	.
COCC(=O)N1CCCCN2[C@H](CO)[C@H](c3ccc(C#Cc4ccccc4)cc3)[C@H]2C1	5	.	0	-3	0	2
O=C(Cc1ccccc1)N[C@@H]1C=C[C@@H](CC(=O)N2CCOCC2)O[C@H]1CO	-19	.	1	1	1	-6
